This is one part of a sample in which hits are shown more often than they occur.
UCH37 DUB inh = inhibitors of human deubiquitinating enzyme UCH37. Q9Y5K5. purified proteasome/UCH37, Ub-AMC cleavage fluorescence. inhibition, % (concentration not given with the values). 0.33% of 330,000 active. AID 588478;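 active = mean inhibition over replicate wells above about 20%, limit read from the data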;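 also: 0% = compound-free wells with enzyme and 100% = wells lacking proteasome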
Target sequence (Q9Y5K5 whole entry, looked up): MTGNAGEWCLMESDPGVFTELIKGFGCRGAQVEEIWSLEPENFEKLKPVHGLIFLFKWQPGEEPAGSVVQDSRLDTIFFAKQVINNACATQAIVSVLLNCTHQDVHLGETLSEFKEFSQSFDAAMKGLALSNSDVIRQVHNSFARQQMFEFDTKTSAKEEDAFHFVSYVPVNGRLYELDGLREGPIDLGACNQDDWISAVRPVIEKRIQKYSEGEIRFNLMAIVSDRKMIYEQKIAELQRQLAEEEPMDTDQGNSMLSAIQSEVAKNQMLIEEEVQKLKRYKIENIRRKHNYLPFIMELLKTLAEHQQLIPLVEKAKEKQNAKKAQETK
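Material: human UCH37 enzyme supplied as purified proteasome complex. Measure: % inhibition of Ub-AMC cleavage fluorescence. Medium: pH 7.4 Tris-HCl (50 mM) with ovalbumin, ATP-MgCl2, DTT. Times: 30 min preincubation with enzyme, 25 min cleavage at room temperature. Detection: AMC fluorescence intensity at 355/460 nm.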
CHOP UPR activ = apoptotic UPR (CHOP) activation | CHO-CHOP luciferase reporter, luminescence; percent of tunicamycin response over DMSO baseline | activation, % at 10 µM | 0.34% of 330,000 active;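 active = at 10 µM dose, activation of 40% or more, normalized to positive control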;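 also: 100% = tunicamycin at 10 µg/mL and 0% = DMSO alone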
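Test system: CHO-CHOP cells, stable luciferase reporter of PERK-eIF2a-CHOP signalling | Quantity: 500 CHO-CHOP cells per well | Buffer or medium: F12 plus 10% serum | Compound dosing: 10 µM single point, 0.5% DMSO | Schedule: 6 h compound treatment, 37 °C | Signal: Luciferase luminescence | Control set: Tunicamycin high control, DMSO low control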
UPR XBP1 act = activators of adaptive arm of unfolded protein response (XBP1) | activation, % at 20 µM | 0.33% of 330,000 active | CHO-XBP1 luciferase reporter, IRE1-XBP1 UPR activation, luminescence; percent of tunicamycin response, DMSO as zero;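 active = versus positive control, 20 µM dose yields 30% or more activation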;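 also: 100% = tunicamycin at 10 µg/mL and 0% = DMSO only wells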
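Material: CHO cell line with stable XBP1 luciferase reporter; schedule: 16-18 h cell attachment at 37 °C, then 6 h compound exposure; signal: glow luminescence from Steady-Glo reagent; medium: serum-containing F12 medium, 10% FBS; benchmarks: tunicamycin 10 µg/mL and vehicle-only wells; read-out: percent activation relative to tunicamycin reference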
CHOP inh = inhibitors of CHOP induction in ER stress response. 3.8% of 220,000 active. inhibition, % at 10 µM. AID 2732. CHO-K1 CHOP-promoter luciferase, tunicamycin-induced, 15-18 h;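 active = compounds that reduced the stress-induced luciferase reporter signal by more than about 70% of percent inhibition, limit read from the data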;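 also: 0% = tunicamycin plus vehicle and 100% = wells without tunicamycin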
Fh CTSL1 inh = cathepsin L1 inhibition, PFM18AAP counter-screen; inhibition, % at 5.96 µM; 0.49% of 300,000 active; recombinant F. hepatica cathepsin L1, Z-Leu-Arg-MCA fluorescence;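 active = inhibition above the mean of all tested compounds plus 3 SD, set per screening campaign, cut at about 17% in these data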;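 also: 0% = plate median of test compound wells and 100% = 1 µM Z-Phe-Ala-diazomethylketone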
* hit, by the source's call; / = not tested or not shown.

SMILES	UCH37 DUB inh	CHOP UPR activ	UPR XBP1 act	CHOP inh	Fh CTSL1 inh
CCCSc1nc2c(cnn2-c2ccc(F)cc2)c(=O)[nH]1	4.2	-0.5	4.8	79.0*	-0.7
CCC(C)=NNc1nc(-c2cc3cccc(OC)c3oc2=O)cs1	-6.3	/	/	/	/
CC(C)c1ccc2c(c1)CCC1C(C)(CN)CCCC21C (stereo not drawn)	8.6	/	/	102.1*	-0.3
O=Cc1ccc(O)c(O)c1	5.7	-2.9	-7.3	30.9	-0.6
CCOC(=O)C1=C(N)N2C(=O)C(C)SC2=C(C(=O)OCC)C1c1ccccc1 (stereo not drawn)	-0.9	-1.6	-3.1	22.4	-0.5
CCC(=O)NC(c1ccc(C)cc1)c1ccc2cccnc2c1O (stereo not drawn)	/	23.0	17.3	/	-0.7
CSC1=NCCN1C(=O)c1c(-c2ccccc2Cl)noc1C	0.1	2.7	-2.0	89.0*	-4.1
CCn1c(O)c(N=Nc2ccc(Cl)c(C(=O)O)c2)c2ccccc21	20.2*	3.6	-0.6	-7.1	4.6
COc1ccccc1N1CCN(Cc2cccc(OC)c2OC)CC1	2.4	-0.5	1.3	15.3	0.4
O=C(c1ccco1)N(CCC(c1ccccc1)c1ccco1)Cc1ccco1 (stereo not drawn)	2.8	-2.9	0.8	-16.9	25.8*
O=C(NCc1ccc2c(c1)OCO2)c1ccc(CS(=O)(=O)c2ccc(Br)cc2)o1	4.4	-0.7	-6.0	74.1*	-5.0
CCC(C)Sc1nnc(CNC(=O)C23CC4CC(CC(C4)C2)C3)n1C1CCCCC1 (stereo not drawn)	0.6	-0.1	-1.9	94.8*	3.0
CC(C)C(NC(=O)c1ccccc1)C(=O)NCC(c1ccccc1)N(C)C (stereo not drawn)	1.5	-2.3	-3.3	0.5	2.3
CCOc1cc(CNCc2ccccc2)ccc1OCc1ccc(Cl)cc1	6.9	2.5	5.5	/	2.9
C1CCC(C(CC2CCCCN2)C2CCCCC2)CC1 (stereo not drawn)	3.7	8.2	11.1	99.2*	-2.6
CN(CC(=O)Nc1nc2ccccc2s1)S(=O)(=O)c1ccc(Cl)cc1	3.5	1.2	-1.1	84.0*	0.9
CCN1CCN(c2nnc(-c3ccccc3)c3ccccc23)CC1	0.8	1.2	-7.0	/	-0.8
CCc1ccc(NC(=O)c2ccc(F)c(S(=O)(=O)NCC3COc4ccccc4O3)c2)cc1 (stereo not drawn)	0.0	3.0	2.5	78.5*	-2.8
NC(=O)c1oc2ccccc2c1NC(=O)c1ccc(F)cc1	-26.8	1.5	1.7	31.2	-1.2
O=S(=O)(c1ccc(NC(=S)NN=Cc2c3ccccc3cc3ccccc23)cc1)N1CCOCC1	0.4	/	/	/	/
COc1ccc(CNC(=O)C(C)OC(=O)CON=C(C)c2ccc3c(c2)OCO3)cc1 (stereo not drawn)	1.3	/	/	/	/
Cc1cc(OC(=O)N2CCCCC2)cc(C)c1Cl	-0.7	-0.4	-0.4	76.0*	5.0
c1ccc(CSc2ncccn2)cc1	2.2	2.4	4.2	37.5	-0.7
COc1ccc(NC(=O)CC2C(=O)N(c3ccc(Cl)cc3)C(=S)N2CCc2ccccn2)cc1 (stereo not drawn)	4.6	1.7	-4.5	24.7	1.2
COc1cccc(-c2c(C(=O)NN=CC3CC=CCC3)nnn2-c2nonc2N)c1 (stereo not drawn)	3.2	/	/	/	/
SMILES	UCH37 DUB inh	CHOP UPR activ	UPR XBP1 act	CHOP inh	Fh CTSL1 inh
C=C(C)CNC(=S)NN=Cc1ccc(NC(C)=O)cc1	9.5	/	/	/	/
Cc1cc(NC(=O)CC2CCCC2)n(-c2nc3ccccc3[nH]2)n1	-0.1	0.4	13.2	85.0*	3.3
CON=CCC(=O)c1ccc(-c2ccccc2)cc1	5.2	/	/	/	/
Cc1ccc(NC(=S)N2CCC(c3ccc(C)cc3)C2)cc1 (stereo not drawn)	2.1	1.1	1.0	20.6	53.8*
O=C(Nc1ccc(F)cc1)Nc1ccc(Cl)cn1	1.0	1.7	2.6	8.7	0.9
Cc1ccc(-c2nc3ccccc3o2)cc1NC(=S)NC(=O)c1cc2ccccc2o1	7.1	/	/	84.8*	-1.5
CCCCC[C@H]1CN(C2CCCCC2)C(=O)[C@@H]1CC(=O)NCc1ccccc1	32.4*	0.7	0.9	/	3.6
O=C(CCCOc1ccc(Cl)cc1Cl)N/N=C/c1ccccc1O	/	0.1	0.8	84.9*	1.3
CCOC(=O)N1CCN(CC(=O)Nc2ccc(Oc3ccccc3)cc2)CC1	4.5	1.8	0.9	81.9*	-1.6
COc1ccc(N(CC(=O)NN=Cc2ccc(F)cc2)S(=O)(=O)c2ccccc2)cc1	3.4	/	/	/	/
CC(C)c1ccc(NC(=O)c2cccc(Br)c2)cc1	-0.2	4.0	5.0	84.3*	-6.0
Cc1ccc(OCC(O)Cn2c3ccccc3c3ccccc32)cc1 (stereo not drawn)	0.8	-1.2	0.7	62.3	1.1
NC(=NOS(=O)(=O)c1cccc([N+](=O)[O-])c1)c1ccncc1	0.5	/	/	/	/
O=C(O)c1ccc(N=Cc2c(O)ccc3ccccc23)cc1	12.8	2.5	-6.0	/	-3.0
Cc1cc(Cl)c(S(=O)(=O)NN=Cc2ccc3c(c2)OCO3)c(Cl)c1	1.7	/	/	/	/
COc1ccccc1NS(=O)(=O)c1cc([N+](=O)[O-])ccc1NN=Cc1c[nH]c2ccccc12	11.1	/	/	/	/
COc1ccc(C=NN(c2ccccc2)c2ccccc2)cc1O	3.9	/	/	/	/
CC(=O)/C(N=Nc1cccc(C(F)(F)F)c1)=C(\C)O	4.9	-3.7	0.2	7.2	1.2
CC(=C/c1ccc(C(C)C)cc1)/C=N/NC(=O)Cn1nc(C)cc1C	/	2.7	-2.5	66.2	0.3
COc1ccc(C=NN2CCN(c3ccncc3S(=O)(=O)N3CCCCC3)CC2)cc1	1.9	/	/	/	/
CCc1ccc(S(=O)(=O)/N=C2\C=C(Nc3ccc(O)cc3)C(=O)c3ccccc32)cc1	/	3.0	-9.6	/	63.4*
Nc1nc(Nc2cccc(Cl)c2)nc(NCc2ccco2)c1[N+](=O)[O-]	9.6	5.8	7.8	-0.2	10.2
CSc1ccc(CN(C)Cc2nc3cc(C(F)(F)F)ccc3c(=O)[nH]2)cc1	-1.7	-0.1	2.1	71.0*	-1.2
C/C(=N\NC(=O)c1cc(C)nc2ccccc12)c1ccccn1	/	85.0*	5.3	/	/
NC(=O)c1oc2ccccc2c1NC(=O)c1ccc([N+](=O)[O-])o1	6.5	8.2	4.1	/	26.0*
Cc1ccccc1C=NNC(=O)Cc1ccc(Cl)cc1	-0.4	/	/	/	/
Cc1ccc(C)c(NC(=S)NC(NC(=O)OCc2ccccc2)C(Cl)(Cl)Cl)c1 (stereo not drawn)	1.4	3.6	-2.0	91.8*	-0.1

Bioassay records (PubChem BioAssay)
